A short description of the data set: Toxicity liver stage against HepG2, at 10uM. The data set is classed as cell-based. The arrangement: test concentration 10 uM, cell line HepG2-A16-CD81EGFP. The following applies: human, HepG2-A16-CD81EGFP cells; read-out: INHIBITION
An outline of the steps: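 Uninfected HepG2-A16-CD81EGFP cells, 3 × 10^3 per well, 1536-well, plated on prespotted compound at 10 μM final, parasite-free screening media added to match infected plates; puromycin 10 μM positive, DMSO 0.5% negative; run in parallel with 48 h PbLuc assay at 37 °C, 5% CO2; viability by CellTiter-Glo luminescence, normalized to controls.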
Regarding `CN1CC=C(c2noc(CCC(=O)N3CCc4ccccc4C3)n2)CC1`, the cytotoxicity at 10 µM is 6.97%. As for `CC(C)n1ccc2c(NC(=O)c3n[nH]c4c3CCC4)cccc21`, the cytotoxicity at 10 µM came to 7.64%. With `COc1ccc(CC(C)(O)CNC(=O)Cc2ccc(F)cc2)cc1` (stereo unspecified), the cytotoxicity at 10 µM is 3.91%.

With `O=C(Nc1cnc(N2CCOCC2)nc1)c1ccc(C(F)(F)F)cc1`, the cytotoxicity at 10 µM was 9.94%.

Consider `Cc1ccc(S(=O)(=O)N2CCC(Oc3ccccn3)CC2)c(C)c1`, for which the cytotoxicity at 10 µM worked out at 26.3%. Consider `CCN(C)C(=O)c1cnc(-c2noc3cc(N4CCCCC4)ccc23)s1`, for which the cytotoxicity at 10 µM stood at 48.6%. Regarding `CCOCC1c2c(ncn2C(C)C)CCN1C(=O)C1CC1` (stereo unspecified), the cytotoxicity at 10 µM is 10.5%. Take `Cc1ccc(C(=O)N2C[C@@H]3CN(c4ncccn4)C[C@@H]3C2)cn1`: the cytotoxicity at 10 µM was 6.86%. Regarding `Cc1c(C)n(Cc2ccncc2)c2nc3c(c(N)c12)CCCCCC3`, the cytotoxicity at 10 µM worked out at 9.18%.

In the case of `COc1ccc(NC2CCc3c2[nH]c(=O)n(C2CCCCC2)c3=O)cc1` (stereo unspecified), the cytotoxicity at 10 µM was 2%. `CCCc1nc(N2CCCCCC2)c2c(n1)c(C)nn2CC`: the cytotoxicity at 10 µM came out at 39.4%. `Fc1ccccc1-c1nnn(CCCc2nn[nH]n2)n1`: the cytotoxicity at 10 µM is -4.3%. For the compound `c1cnc(N2CCC(c3csc(Nc4cnccn4)n3)CC2)nc1`, the cytotoxicity at 10 µM came out at 34%. Regarding `Cc1nn(C)cc1C1=NS(=O)(=O)N(C)C(C(=O)Nc2ccc(Cl)cc2)=C1`, the cytotoxicity at 10 µM came to 7.9%. `Fc1cccc(Nc2nc(N3CCCC3)nc3c2CNCC3)c1`: the cytotoxicity at 10 µM is -18%. As to `Nc1cc(CCC2CN(Cc3ccc4cc[nH]c4c3)CCO2)ccn1` (stereo unspecified), the cytotoxicity at 10 µM is -10.6%.

`Cc1ccc(S(=O)(=O)N2C[C@H]3C[C@H](NC(=O)c4ccnn4C)[C@H]3C2)cc1`: the cytotoxicity at 10 µM was determined as 85.2%.

Turning to `CCN(CC)c1ncc(Cl)c(C(=O)NC2CCc3nccn3C2)n1` (stereo unspecified), the cytotoxicity at 10 µM was -49.5%.

As to `NS(=O)(=O)c1ccc(NCc2ccccc2)cc1C(F)(F)F`, the cytotoxicity at 10 µM turned out to be 3.85%.

Regarding `Fc1ccc(CNCc2cc(Br)c3c(c2)OCO3)cc1`, the cytotoxicity at 10 µM was determined as 0.658%. Turning to `COc1ccc(CNCCC(=O)N2CCc3sccc3C2)cc1O`, the cytotoxicity at 10 µM amounted to 4.48%.

With `CCc1cnc(COc2ccc(OC3CCCCNC3=O)cc2)o1` (stereo unspecified), the cytotoxicity at 10 µM stood at 0.318%. In the case of `CC(C)(C)n1ncc(NCCc2ccccc2C(F)(F)F)c(Cl)c1=O`, the cytotoxicity at 10 µM was 57%. With `CC(C)c1nnc(NC(=O)Cc2csc(-c3nnc[nH]3)n2)s1`, the cytotoxicity at 10 µM was -47.2%. The figure for `CNC(=O)CCOC(=O)c1cccc(-n2cccn2)c1` is -39.6%. Consider `CCc1nc(CN2CCN(C(=O)c3cc(C)nn3C)CC2)cs1`, for which the cytotoxicity at 10 µM amounted to 3.83%. `COc1ccnc(N2CCCN(c3nc(C4CC4)ns3)CC2)n1`: the cytotoxicity at 10 µM turned out to be 0.142%. Turning to `O=C(NC1CCC(N2C(=O)CCC2=O)CC1)c1c[nH]c2ccccc12` (stereo unspecified), the cytotoxicity at 10 µM is -2.06%. With `CCC(=O)NC1CCCN(C(=O)c2ccc(OCC3CC3)nc2)C1` (stereo unspecified) the figure was 15.2%; with `Cc1ncc(C(=O)NCCNc2ncnc3sccc23)s1`, 27.6%; with `CCCC(=O)N(C)c1cccc2ncccc12`, 3.94%. For the compound `O=S(=O)(c1ccc(Cl)cc1)N1CCN(CCCn2ccnc2)CC1`, the cytotoxicity at 10 µM was -6.18%. As for `Cc1cccc(OCC(O)CN2CCN(c3nccs3)CC2)c1` (stereo unspecified), the cytotoxicity at 10 µM is 16.5%. The figure for `Cc1cnn(CC2CN(CCCS(=O)(=O)N(C)C)CCO2)c1` (stereo unspecified) is -2.71%; for `Cc1[nH]ncc1CCCNC(=O)Nc1ccc(F)cc1` it is 3.91%; for `CCSc1cc(C(=O)NCc2ccc(C(=O)NC)cc2)ccn1` it is 32.6%.

With `O=c1[nH]ncc(NCCOc2ccc3c(c2)CCC3)c1Cl`, the cytotoxicity at 10 µM is 34.5%. `Cc1ccc(-c2n[nH]cc2CNCCn2cccn2)o1`: the cytotoxicity at 10 µM was -11.2%.

`Fc1ccc(-c2n[nH]cc2CNCCn2cccn2)cc1`: the cytotoxicity at 10 µM was found to be 8.1%. With `Cc1nc(C)n(CC2CCCN2CC(=O)NCCC2=CCCCC2)n1` (stereo unspecified), the cytotoxicity at 10 µM is -0.527%. Take `O=C(c1cc(F)cc2[nH]cnc12)N1CCCCC1Cn1cccn1` (stereo unspecified): the cytotoxicity at 10 µM amounted to 16.5%. As to `O=S(=O)(N1CCOCC1)N1CCc2sccc2C1`, the cytotoxicity at 10 µM is -92.3%.

As for `CCNC(=O)N1CCC(NC(=O)NCCc2cccc(C)c2)C1` (stereo unspecified), the cytotoxicity at 10 µM was -42.2%. With `CCCNC(=O)c1cccc(CNCc2csc(C(C)(C)C)n2)c1` the figure was 12.3%; with `CCN1CCN(c2ccc(C(=O)NCCOC)cc2F)CC1`, 1.12%. Regarding `COCC(O)CNc1ccc(C#N)cc1C(F)(F)F` (stereo unspecified), the cytotoxicity at 10 µM turned out to be 13.3%. With `CN1CCN(C2CCN(c3cnc4ccccc4n3)CC2)C1=O` the figure was 27.4%; with `Cc1nnc2n1CCN(CC(O)CN1CCC(C)CC1)C2` (stereo unspecified), 2.78%. For `O=C1C(N2CC[C@@H](O)C2)CCCN1Cc1cccc(C(F)(F)F)c1` (stereo partly specified), the cytotoxicity at 10 µM turned out to be 1.22%. In the case of `CCc1ccc(CNC(=O)c2ccc(N3CCOC3=O)cc2)s1`, the cytotoxicity at 10 µM came to 22.5%. `Cc1ccc(OCC(O)CN(C)CC(=O)Nc2cc(C)on2)c(C)c1` (stereo unspecified): the cytotoxicity at 10 µM was -17.3%. With `O=C(c1ccc(Br)s1)N1CCN(Cc2ccc(OC(F)(F)F)cc2)CC1`, the cytotoxicity at 10 µM amounted to 23.1%.

On to `CN(Cc1ccc(N2CCCCC2)cc1)Cc1noc(C(C)(C)C)n1`, for which the cytotoxicity at 10 µM was 12.5%.

`COCC(=O)N1CCC2(CC1)CN(CC1CC1)c1ccc(F)cc12`: the cytotoxicity at 10 µM was -103%. Consider `O=S(=O)(c1ccccc1)N1CCC2(CCCN2Cc2cccc(F)c2)C1` (stereo unspecified), for which the cytotoxicity at 10 µM is -68.4%. The figure for `CC(=O)NCC(=O)N1CCN(Cc2ccncc2)c2ncccc2C1` is -90.3%; for `Cc1cccc(CN2CC[C@H]3C[C@@H](C)O[C@@H]3C2)n1` it is -65.5%; for `O=C(c1cccs1)N1C[C@H]2CCC[C@@]2(COCC2CCOCC2)C1` it is -68.9%. Take `CC[C@@H](C)[C@@H](N)C(=O)Nc1cccc(-c2cnc(N(C)C)nc2)c1`: the cytotoxicity at 10 µM is -4.78%.

In the case of `COCCc1noc(C2CCCN(c3ncnc4c3CCC4)C2)n1` (stereo unspecified), the cytotoxicity at 10 µM is 19.3%.

As for `COc1ccc(C(=O)C2CCCN(Cc3cccc(F)c3)C2)c(OC)c1` (stereo unspecified), the cytotoxicity at 10 µM turned out to be 6.4%. As to `COc1ccc2c(c1)OCC(Cc1ccc(N)nc1C)C2` (stereo unspecified), the cytotoxicity at 10 µM amounted to 21.8%. Take `COC(=O)N1CCC2(CC1)N=C(CCC(C)C)NC2=O`: the cytotoxicity at 10 µM is -2.77%. For `N[C@@H]1c2ccccc2C2(CCN(c3ccc(C(F)(F)F)cn3)CC2)[C@H]1O`, the cytotoxicity at 10 µM is -5.78%.

For the compound `CC(C)c1noc(CN(Cc2cccnc2)C2CN3CCC2CC3)n1` (stereo unspecified), the cytotoxicity at 10 µM is 17.2%. In the case of `FC(F)(F)c1ccccc1CCC1CCCN(Cc2cscn2)C1` (stereo unspecified), the cytotoxicity at 10 µM was found to be 2.28%.

For the compound `COc1ccnc(CNc2nc(C)nc3ccsc23)c1`, the cytotoxicity at 10 µM is 40.5%. With `C[C@@H](O)[C@H](NC(=O)c1csc2nc(-c3ccccc3F)cn12)C(N)=O`, the cytotoxicity at 10 µM came to 2.37%. With `Nc1nc(NCCO)cc(N2CCc3c([nH]c4ccccc34)C2)n1` the figure was 11.9%. Take `Cc1noc(-c2ccc(N3CCC(C(=O)N4CCCC4)CC3)nc2)n1`: the cytotoxicity at 10 µM turned out to be 6.5%. `CN(Cc1ccn[nH]1)Cc1c[nH]nc1-c1ccc(F)cc1`: the cytotoxicity at 10 µM is -6.41%. As to `Cc1cnc(C)c(N2CCC(c3nnc(CN(C)C)n3C3CC3)CC2)n1`, the cytotoxicity at 10 µM was -0.918%. In the case of `O=C(NCc1cnn2cccnc12)c1cccc(CC2CCNCC2)c1`, the cytotoxicity at 10 µM is -44.5%.

Regarding `COCCN1CC2(CCCN(c3ncc(Cl)cc3F)C2)CCC1=O` (stereo unspecified), the cytotoxicity at 10 µM is 21.8%. With `O=c1cc(N2CCNCC2)cnn1Cc1noc(C2CCCC2)n1`, the cytotoxicity at 10 µM is -53.5%. `Cn1ncc(NC(=O)Cn2cc(-c3ccc(F)cn3)cn2)n1`: the cytotoxicity at 10 µM is 7.16%. Regarding `Cc1cc(N(C)Cc2cc(C(C)(C)C)n[nH]2)nc(-c2cccnc2)n1`, the cytotoxicity at 10 µM came out at 19.9%. On to `CCN(CC)C(CNCc1ccc(O)cc1)c1ccco1` (stereo unspecified), for which the cytotoxicity at 10 µM turned out to be 1.29%. Regarding `O=C(Cc1nc(-c2ccncc2)n[nH]1)N1CCOCC1`, the cytotoxicity at 10 µM was -0.749%.

Take `Cc1ccc(CN2CCN(c3nc4c(s3)c(C)nn4C)C(C)C2=O)cc1` (stereo unspecified): the cytotoxicity at 10 µM worked out at 76.5%.

With `COCCCNC(=O)Cc1nc(-c2ccncc2)n[nH]1`, the cytotoxicity at 10 µM is -9.72%. As to `CCC(C)c1ccc(NC(=O)C2CCN(C(=O)N(C)C)CC2)cc1` (stereo unspecified), the cytotoxicity at 10 µM was -7.29%.

Regarding `COc1cccc2c1OCC(NCCc1cnn(-c3ccccc3)c1)C2` (stereo unspecified), the cytotoxicity at 10 µM is -0.6%. Regarding `Cn1ncc2c(NCCOc3ccc(F)cc3)nc(C3CCCC3)nc21`, the cytotoxicity at 10 µM was determined as 6.1%. The figure for `CCc1cccc(N2CCC(NC(=O)c3cc[nH]n3)CC2)c1` is 3.08%; for `c1ccc(OCCNC2=NCCCN2)cc1` it is -2.34%; for `Cc1cccc(CN2CCc3c(COCC(=O)N(C)C)nn(C)c3C2)n1` it is -120%.

In the case of `Cn1ccnc1NC[C@@H]1CCC[C@@H]2CN(CC3CC3)C[C@@H]21`, the cytotoxicity at 10 µM was determined as 16%. The figure for `c1ccc(N2CCOC3(CCCN(c4ncccn4)C3)C2)nc1` (stereo unspecified) is -103%; for `O=C(c1ccsc1)N1C[C@@H]2CCN(c3cccnc3)C[C@@H]2C1` it is -69.3%; for `CC(C)(C)CN1CCCC12CCN(S(=O)(=O)c1ccccc1)C2` (stereo unspecified) it is -67.5%. For `O=S1(=O)c2ccccc2C2(CCN(Cc3cccnc3)C2)N1CC1CC1` (stereo unspecified), the cytotoxicity at 10 µM is -68.7%. The figure for `O=C1COC2(CCN(CC3CC3)CC2)CN1c1ccsc1` is -79.2%; for `O=C(c1ccco1)N1CCC2(CCCN(c3ncccn3)C2)C1` (stereo unspecified) it is -105%. Consider `O=C1CCCC2=Nc3nonc3NC(c3cc(Cl)ccc3F)C12` (stereo unspecified), for which the cytotoxicity at 10 µM is 35.5%. For `O=C1[C@@H]2CC[C@@H](CN(c3ncnc4ccsc34)C2)N1CC1CC1`, the cytotoxicity at 10 µM amounted to 15.2%.

(Values after ChEMBL document CHEMBL4513216, “Probing the Open Global Health Chemical Diversity Library for Multistage-Active Starting Points for Next-Generation Antimalarials” (ACS Infect Dis, 2020).)
